Each structure is given as a SMILES string. Calls of active or inactive are those of the source. The calls are words filed in the database; no cut-off is given here.

In ChEMBL document CHEMBL2046286, “Deconstructing 14-phenylpropyloxymetopon: minimal requirements for binding to mu opioid receptors” (Bioorg Med Chem, 2012) one finds Ki and Activity data, which are given here for 24 compounds.

Assay type in all cases: tissue-based
In assay [1] the target is Delta-type opioid receptor (Rattus norvegicus, UniProt P33533). The experiment in a line: (§1) Displacement of [3H]DPDPE from delta opioid receptor in rat brain homogenate after 1 hr by liquid scintillation counting.
Assay [2] concerns the target Kappa-type opioid receptor (Rattus norvegicus, UniProt P34975). In words: (§2) Displacement of [3H]U69593 from kappa opioid receptor in rat brain homogenate after 1 hr by liquid scintillation counting.
Assay [3] addresses Mu-type opioid receptor (Rattus norvegicus) (UniProt P33535). In words: (§3) Displacement of [3H]DAMGO from mu opioid receptor in rat brain homogenate after 1 hr by liquid scintillation counting. In outline: (§4)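 Competition with 12 concentrations of test compound, 1 h at 25°C; terminated by rapid vacuum filtration through GF/B filters presoaked in 0.5% polyethyleneimine. Bound radioactivity counted by liquid scintillation; Ki by Cheng-Prusoff.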
Background: Displacement assays read how much labelled ligand stays bound in the presence of the test substance.

In assay [4] the target is Delta-type opioid receptor (Rattus norvegicus) (UniProt P33533). The assay is described as §1.
Assay [5] has as its target Kappa-type opioid receptor (Rattus norvegicus) (UniProt P34975). The assay is described as §2.
In the next assay the target is Mu-type opioid receptor (Rattus norvegicus, UniProt P33535). The assay is described as §3. The procedure, abridged:
as §4

Chain of Mu-type opioid receptor (Rattus norvegicus) (P33535 whole entry): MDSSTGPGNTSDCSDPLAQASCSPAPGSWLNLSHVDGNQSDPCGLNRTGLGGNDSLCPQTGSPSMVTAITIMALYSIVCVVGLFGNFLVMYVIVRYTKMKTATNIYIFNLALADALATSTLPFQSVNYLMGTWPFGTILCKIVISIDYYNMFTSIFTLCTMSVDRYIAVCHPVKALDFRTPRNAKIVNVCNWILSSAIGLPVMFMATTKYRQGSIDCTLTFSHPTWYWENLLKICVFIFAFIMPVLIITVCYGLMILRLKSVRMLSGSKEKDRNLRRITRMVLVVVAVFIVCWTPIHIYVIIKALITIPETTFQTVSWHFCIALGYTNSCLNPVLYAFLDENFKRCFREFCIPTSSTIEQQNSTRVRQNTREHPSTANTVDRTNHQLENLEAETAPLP
Chain of Mu-type opioid receptor (P33535 whole entry): as above
Chain of Kappa-type opioid receptor (P34975 whole entry): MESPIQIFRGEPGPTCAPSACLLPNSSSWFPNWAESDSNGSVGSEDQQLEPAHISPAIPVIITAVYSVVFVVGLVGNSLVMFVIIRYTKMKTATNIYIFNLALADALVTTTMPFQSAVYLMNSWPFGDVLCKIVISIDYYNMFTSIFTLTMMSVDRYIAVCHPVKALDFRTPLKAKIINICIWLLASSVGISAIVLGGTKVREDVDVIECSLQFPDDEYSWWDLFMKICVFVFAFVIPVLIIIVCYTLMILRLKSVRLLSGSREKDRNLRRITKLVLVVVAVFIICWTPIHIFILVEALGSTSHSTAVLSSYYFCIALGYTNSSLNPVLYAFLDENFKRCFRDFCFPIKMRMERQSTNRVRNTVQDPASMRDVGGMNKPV
Chain of Kappa-type opioid receptor (Rattus norvegicus) (P34975 whole entry): as above
Chain of Delta-type opioid receptor (P33533 whole entry): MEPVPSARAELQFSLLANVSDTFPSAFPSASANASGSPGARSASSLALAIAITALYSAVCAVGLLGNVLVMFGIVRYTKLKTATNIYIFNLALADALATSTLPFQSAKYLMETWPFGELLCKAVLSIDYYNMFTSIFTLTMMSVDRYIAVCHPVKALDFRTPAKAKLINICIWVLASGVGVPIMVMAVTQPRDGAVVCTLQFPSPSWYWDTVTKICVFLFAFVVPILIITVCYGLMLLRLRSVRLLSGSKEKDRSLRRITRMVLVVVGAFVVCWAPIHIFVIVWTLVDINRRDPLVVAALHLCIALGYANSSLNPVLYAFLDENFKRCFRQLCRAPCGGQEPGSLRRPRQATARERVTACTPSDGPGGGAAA
Chain of Delta-type opioid receptor (Rattus norvegicus) (P33533 whole entry): as above

What is called Ki is a dissociation constant, usually derived from enzyme kinetics or from competition with a known ligand. For `CN(CCCc1ccccc1)CCOC/C=C/c1ccccc1`, the inhibitory constant (Ki) in assay [1] and in assay [2] was above 10 µM each time.

Regarding `C(=C\c1ccccc1)/COCCN1CCCC1`, the outcome in assay [3], in assay [4] and in assay [5] was inactive.

`CN(C)CCOC/C=C/c1ccccc1` showed a Ki on Mu-type opioid receptor above 10 µM.

In turn, `CN(C)CCOCCCc1ccccc1` displayed a Ki at Mu-type opioid receptor above 10 µM.

As for `CN(CCOC/C=C/c1ccccc1)CCc1ccccc1`, the Ki is 1.68 µM at Mu-type opioid receptor, 6.85 µM in assay [1] and above 10 µM in assay [2].

Turning to `CCCCN(CCCC)CCOCCCc1ccccc1`, the Ki is 2.49 µM on Mu-type opioid receptor, above 10 µM in assay [1] and above 10 µM in assay [2].

For `C=CCN(CC=C)CCOC/C=C/c1ccccc1`, the inhibition constant (Ki) on Mu-type opioid receptor is above 10 µM. The outcome in assay [4] and in assay [5] was inactive.

As to `c1ccc(CCCOCCN2CCCC2)cc1`, the outcome in assay [3], in assay [4] and in assay [5] was inactive.

Consider `CCN(CC)C(=O)COC/C=C/c1ccccc1`, for which the Ki at Mu-type opioid receptor is above 10 µM.

Turning to `CCCN(CCC)CCOCCCc1ccccc1`, the Ki at Mu-type opioid receptor is above 10 µM.

On to `CN(CCOCCCc1ccccc1)CCc1ccccc1`, for which the Ki on Mu-type opioid receptor is 2.31 µM; in assay [2], above 10 µM.

As to `CN(CCOC/C=C/c1ccccc1)Cc1ccccc1`, the results for the Ki (on Mu-type opioid receptor; in assay [1]; in assay [2]) were 3.04 µM, above 10 µM and above 10 µM, respectively.

At Mu-type opioid receptor, `C=CCN(CC=C)CCOCCCc1ccccc1` gave an inhibitory constant (Ki) above 10 µM. In addition, the outcome in assay [4] and in assay [5] was inactive.

For `CCCCN(CCCC)CCOC/C=C/c1ccccc1`, the Ki is 2.49 µM on Mu-type opioid receptor, above 10 µM in assay [1] and above 10 µM in assay [2].

Take `c1ccc(CCCOCCN2CCCCC2)cc1`: the outcome in assay [3], in assay [4] and in assay [5] was inactive.

In the case of `CCN(CC)CCOC/C=C/c1ccccc1`, on Mu-type opioid receptor, the Ki is above 10 µM.

On to `c1ccc(CCCOCCN2CCCCCC2)cc1`, for which the result in assay [3], in assay [4] and in assay [5] was inactive.

For `CN(CCOCCCc1ccccc1)Cc1ccccc1`, the inhibition constant (Ki) at Mu-type opioid receptor is 2.76 µM; in assay [1] it was above 10 µM; in assay [2], above 10 µM.

On Mu-type opioid receptor, `CCN(CC)CCOCCCc1ccccc1` showed a Ki above 10 µM.

`C(=C\c1ccccc1)/COCCN1CCCCCC1` yielded an inhibitory constant (Ki) at Mu-type opioid receptor above 10 µM.

In the case of `CCCN(CCC)CCOC/C=C/c1ccccc1`, the Ki at Mu-type opioid receptor is above 10 µM.

Regarding `C(=C\c1ccccc1)/COCCN1CCCCC1`, the outcome in assay [3], in assay [4] and in assay [5] was inactive.

At Mu-type opioid receptor, `CCN(CC)C(=O)COCCCc1ccccc1` yielded a Ki above 10 µM.

For `CN(CCCc1ccccc1)CCOCCCc1ccccc1`, the Ki is 1.52 µM at Mu-type opioid receptor, 6.65 µM in assay [1] and above 10 µM in assay [2].
